In ChEMBL document CHEMBL4052804, “Design and synthesis of piperazine acetate podophyllotoxin ester derivatives targeting tubulin depolymerization as new anticancer agents” (Bioorg Med Chem Lett, 2017):
pIC50: −log10 of the molar value.

What was measured:
MCF7 [1] = experiment: Cytotoxicity against human MCF7 cells after 24 hrs by MTT assay; assay type: functional, cell-based; conditions: MCF7, 24 h
In short: (§1)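 In vitro antiproliferative screen by MTT assay against human MCF-7 breast, HeLa cervical, A549 lung adenocarcinoma and HepG-2 hepatoma cells. Output is the IC50.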

MCF7 [2] = experiment: Induction of apoptosis in human MCF7 cells assessed as early apoptotic cells at 4 uM after 24 hrs by Annexin-V-FITC/propidium iodide staining based flow cytometric method (reference value: 2.36 to 2.86%); assay type: functional
MCF7 [3] = experiment: Cell cycle arrest in human MCF7 cells assessed as accumulation at G1 phase at 0.6 uM after 8 hrs by propidium iodide staining based flow cytometric method (reference value: 60.19 to 60.87%); assay type: functional
MCF7 [4] = experiment: Cell cycle arrest in human MCF7 cells assessed as accumulation at G2/M phase at 0.9 uM after 12 hrs by propidium iodide staining based flow cytometric method (reference value: 5.43 to 13.68%); assay type: functional
MCF7 [5] = experiment: Cell cycle arrest in human MCF7 cells assessed as accumulation at G1 phase at 0.6 uM after 4 hrs by propidium iodide staining based flow cytometric method (reference value: 60.19 to 60.87%); assay type: functional
MCF7 [6] = experiment: Induction of apoptosis in human MCF7 cells assessed as early apoptotic cells at 12 uM after 24 hrs by Annexin-V-FITC/propidium iodide staining based flow cytometric method (reference value: 2.36 to 2.86%); assay type: functional
MCF7 [7] = experiment: Cell cycle arrest in human MCF7 cells assessed as accumulation at S phase at 0.3 uM after 12 hrs by propidium iodide staining based flow cytometric method (reference value: 27.63 to 32.34%); assay type: functional
MCF7 [8] = experiment: Induction of apoptosis in human MCF7 cells assessed as early apoptotic cells at 8 uM after 24 hrs by Annexin-V-FITC/propidium iodide staining based flow cytometric method (reference value: 2.36 to 2.86%); assay type: functional
MCF7 [9] = experiment: Induction of apoptosis in human MCF7 cells assessed as necrotic cells at 8 uM after 24 hrs by Annexin-V-FITC/propidium iodide staining based flow cytometric method (reference value: 2.35 to 2.49%); assay type: functional
A549 = experiment: Cytotoxicity against human A549 cells after 24 hrs by MTT assay; assay type: functional, cell-based; conditions: A549, 24 h; in short: as §1
MCF7 [10] = experiment: Cell cycle arrest in human MCF7 cells assessed as accumulation at G1 phase at 0.9 uM after 12 hrs by propidium iodide staining based flow cytometric method (reference value: 58.69 to 62.23%); assay type: functional
MCF7 [11] = experiment: Cell cycle arrest in human MCF7 cells assessed as accumulation at S phase at 0.9 uM after 12 hrs by propidium iodide staining based flow cytometric method (reference value: 27.63 to 32.34%); assay type: functional
MCF7 [12] = experiment: Induction of apoptosis in human MCF7 cells assessed as late apoptotic cells at 4 uM after 24 hrs by Annexin-V-FITC/propidium iodide staining based flow cytometric method (reference value: 2 to 3.7%); assay type: functional
MCF7 [13] = experiment: Cell cycle arrest in human MCF7 cells assessed as accumulation at S phase at 0.6 uM after 4 hrs by propidium iodide staining based flow cytometric method (reference value: 29.55 to 32.22%); assay type: functional
MCF7 [14] = experiment: Induction of apoptosis in human MCF7 cells assessed as viable cells at 12 uM after 24 hrs by Annexin-V-FITC/propidium iodide staining based flow cytometric method (reference value: 91.6 to 92.7%); assay type: functional; conditions: MCF7, 24 h, read-out: Activity
MCF7 [15] = experiment: Induction of apoptosis in human MCF7 cells assessed as necrotic cells at 2 uM after 24 hrs by Annexin-V-FITC/propidium iodide staining based flow cytometric method (reference value: 2.35 to 2.49%); assay type: functional
MCF7 [16] = experiment: Induction of apoptosis in human MCF7 cells assessed as viable cells at 8 uM after 24 hrs by Annexin-V-FITC/propidium iodide staining based flow cytometric method (reference value: 91.6 to 92.7%); assay type: functional; conditions: MCF7, 24 h, read-out: Activity
MCF7 [17] = experiment: Cell cycle arrest in human MCF7 cells assessed as accumulation at G2/M phase at 0.6 uM after 12 hrs by propidium iodide staining based flow cytometric method (reference value: 5.43 to 13.68%); assay type: functional
MCF7 [18] = experiment: Cell cycle arrest in human MCF7 cells assessed as accumulation at G1 phase at 0.6 uM after 16 hrs by propidium iodide staining based flow cytometric method (reference value: 60.19 to 60.87%); assay type: functional
MCF7 [19] = experiment: Induction of apoptosis in human MCF7 cells assessed as viable cells at 2 uM after 24 hrs by Annexin-V-FITC/propidium iodide staining based flow cytometric method (reference value: 91.6 to 92.7%); assay type: functional; conditions: MCF7, 24 h, read-out: Activity
MCF7 [20] = experiment: Cell cycle arrest in human MCF7 cells assessed as accumulation at G2/M phase at 0.6 uM after 4 hrs by propidium iodide staining based flow cytometric method (reference value: 7.59 to 9.58%); assay type: functional
MCF7 [21] = experiment: Cell cycle arrest in human MCF7 cells assessed as accumulation at S phase at 0.6 uM after 8 hrs by propidium iodide staining based flow cytometric method (reference value: 29.55 to 32.22%); assay type: functional
MCF7 [22] = experiment: Cell cycle arrest in human MCF7 cells assessed as accumulation at G1 phase at 0.3 uM after 12 hrs by propidium iodide staining based flow cytometric method (reference value: 58.69 to 62.23%); assay type: functional
MCF7 [23] = experiment: Induction of apoptosis in human MCF7 cells assessed as late apoptotic cells at 8 uM after 24 hrs by Annexin-V-FITC/propidium iodide staining based flow cytometric method (reference value: 2 to 3.7%); assay type: functional
HepG2 = experiment: Cytotoxicity against human HepG2 cells after 24 hrs by MTT assay; assay type: functional, cell-based; conditions: HepG2, 24 h; in short: as §1
MCF7 [24] = experiment: Cell cycle arrest in human MCF7 cells assessed as accumulation at G2/M phase at 0.6 uM after 8 hrs by propidium iodide staining based flow cytometric method (reference value: 7.59 to 9.58%); assay type: functional
MCF7 [25] = experiment: Cell cycle arrest in human MCF7 cells assessed as accumulation at G1 phase at 0.6 uM after 12 hrs by propidium iodide staining based flow cytometric method (reference value: 58.69 to 62.23%); assay type: functional
MCF7 [26] = experiment: Cell cycle arrest in human MCF7 cells assessed as accumulation at S phase at 0.6 uM after 12 hrs by propidium iodide staining based flow cytometric method (reference value: 27.63 to 32.34%); assay type: functional
MCF7 [27] = experiment: Cell cycle arrest in human MCF7 cells assessed as accumulation at G2/M phase at 0.3 uM after 12 hrs by propidium iodide staining based flow cytometric method (reference value: 5.43 to 13.68%); assay type: functional
MCF7 [28] = experiment: Induction of apoptosis in human MCF7 cells assessed as viable cells at 4 uM after 24 hrs by Annexin-V-FITC/propidium iodide staining based flow cytometric method (reference value: 91.6 to 92.7%); assay type: functional; conditions: MCF7, 24 h, read-out: Activity
MCF7 [29] = experiment: Induction of apoptosis in human MCF7 cells assessed as late apoptotic cells at 2 uM after 24 hrs by Annexin-V-FITC/propidium iodide staining based flow cytometric method (reference value: 2 to 3.7%); assay type: functional
MCF7 [30] = experiment: Induction of apoptosis in human MCF7 cells assessed as late apoptotic cells at 12 uM after 24 hrs by Annexin-V-FITC/propidium iodide staining based flow cytometric method (reference value: 2 to 3.7%); assay type: functional
MCF7 [31] = experiment: Induction of apoptosis in human MCF7 cells assessed as early apoptotic cells at 2 uM after 24 hrs by Annexin-V-FITC/propidium iodide staining based flow cytometric method (reference value: 2.36 to 2.86%); assay type: functional
L02 = experiment: Cytotoxicity against human L02 cells after 24 hrs by MTT assay; assay type: cell-based; conditions: L02, 24 h
In short: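 Normal human liver L02 cells were tested at multiple concentrations in an MTT assay. Output is the median cytotoxic concentration (CC50).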

HeLa = experiment: Cytotoxicity against human HeLa cells after 24 hrs by MTT assay; assay type: functional, cell-based; in short: as §1
MCF7 [32] = experiment: Induction of apoptosis in human MCF7 cells assessed as necrotic cells at 12 uM after 24 hrs by Annexin-V-FITC/propidium iodide staining based flow cytometric method (reference value: 2.35 to 2.49%); assay type: functional
MCF7 [33] = experiment: Cell cycle arrest in human MCF7 cells assessed as accumulation at G2/M phase at 0.6 uM after 16 hrs by propidium iodide staining based flow cytometric method (reference value: 7.59 to 9.58%); assay type: functional
MCF7 [34] = experiment: Induction of apoptosis in human MCF7 cells assessed as necrotic cells at 4 uM after 24 hrs by Annexin-V-FITC/propidium iodide staining based flow cytometric method (reference value: 2.35 to 2.49%); assay type: functional
MCF7 [35] = experiment: Cell cycle arrest in human MCF7 cells assessed as accumulation at S phase at 0.6 uM after 16 hrs by propidium iodide staining based flow cytometric method (reference value: 29.55 to 32.22%); assay type: functional

COc1cc([C@@H]2c3cc4c(cc3[C@H](O)[C@H]3COC(=O)[C@H]23)OCO4)cc(OC)c1OC [PODOFILOX]
pIC50 (MCF7 [1]): 5.15 | Activity (MCF7 [2]): 7.87% | Activity (MCF7 [3]): 37.52% | Activity (MCF7 [4]): 72.04% | Activity (MCF7 [5]): 47.97% | Activity (MCF7 [6]): 13.4% | Activity (MCF7 [7]): 30.34% | Activity (MCF7 [8]): 10.1% | Activity (MCF7 [9]): 4.65% | pIC50 (A549): 5.03 | Activity (MCF7 [10]): 8.17% | Activity (MCF7 [11]): 19.79% | Activity (MCF7 [12]): 10.5% | Activity (MCF7 [13]): 29.63% | viability at 12 µM (MCF7 [14]): 62.8% | Activity (MCF7 [15]): 1.69% | viability at 8 µM (MCF7 [16]): 72.9% | Activity (MCF7 [17]): 45.4 - 47.67% | Activity (MCF7 [18]): 11.02% | viability at 2 µM (MCF7 [19]): 84.2% | Activity (MCF7 [20]): 22.4% | Activity (MCF7 [21]): 31.73% | Activity (MCF7 [22]): 40.17% | Activity (MCF7 [23]): 12.4% | pIC50 (HepG2): 5.24 | Activity (MCF7 [24]): 30.75% | Activity (MCF7 [25]): 20.81 - 27.26% | Activity (MCF7 [26]): 27.34 - 31.52% | Activity (MCF7 [27]): 29.49% | viability at 4 µM (MCF7 [28]): 79.4% | Activity (MCF7 [29]): 8.61% | Activity (MCF7 [30]): 17.4% | Activity (MCF7 [31]): 5.5% | pIC50 (L02): 5.43 | pIC50 (HeLa): 5.13 | Activity (MCF7 [32]): 6.65% | Activity (MCF7 [33]): 62.2% | Activity (MCF7 [34]): 2.34% | Activity (MCF7 [35]): 26.78%
